Data: article PMC10922812 (Antiviral research, 2024)

Columns and labels:
pERK = pERK assay by ICW; format: cell-based; settings: 24 h treatment, no virus
SV40 [1] = assay: SV40 infection by FFU infectivity assay; format: cell-based, simian virus 40; settings: Vero cells, MOI = 1 FFU/cell, 48 h
JCPyV [2] = assay: JCPyV infection by ICW assay; format: cell-based, JC polyomavirus; settings: for % JCPyV infection (ICW, TAg): MOI = 1 FFU/cell, 48 h, vs DMSO control (Fig. 2); for JCPyV infection (ICW validation of screen hits): cell type not stated, data not shown
JCPyV [3] = assay: NCC drug screen, In-Cell Western; format: cell-based, JC polyomavirus; settings: inhibitor 10 μM, SVGA cells, MOI = 0.5 FFU/cell, 72 h, VP1 ICW
JCPyV [4] = assay: JCPyV infection by FFU infectivity assay; format: cell-based, JC polyomavirus; settings: 48 h, vs DMSO control
HEK-2C cells = assay: MTS cell viability assay, HEK-2C cells; format: cell-based
SARS-CoV-2 [5] = settings: ref Yuan, Dong et al. 2022; cited from earlier work
SVGA cells = assay: MTS cell viability assay, SVGA cells; format: cell-based, human
reovirus [6] = assay: Reovirus infection by FFU infectivity assay; format: cell-based; settings: HeLa cells, MOI = 300 FFU/cell, 24 h
Procedure, shortened: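 HeLa cells at 70% confluence were pre-treated 1 h at 37°C with test compound in 10% DMEM (triplicate wells). Infection ran 1 h at RT without compound, then cells were refed with compound-containing DMEM for 24 h at 37°C. Cells were PFA-fixed and stained with reovirus antisera (1:500), anti-rabbit secondary and DAPI. % infection was positive over DAPI+ cells per 10X field, 5 fields/well.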

Vero cells = assay: MTS cell viability assay, Vero cells; format: cell-based, African green monkey; settings: vs DMSO control
JCPyV [7] = assay: JCPyV-647 attachment by flow cytometry; format: cell-based, JC polyomavirus; settings: HEK-2C cells pre-treated 1 h, virus on ice 1 h, vs DMSO
HeLa cells = assay: MTS cell viability assay, HeLa cells; format: cell-based; settings: HeLa 24 h, vs DMSO control
RPTEC = assay: MTS cell viability assay, RPTEC; format: cell-based, human; settings: RPTEC 48 h, vs DMSO control
[8] = ref Kang, Hong et al. 2017; cited from earlier work
reovirus [9] = settings: ref Mainou, Zamora et al. 2013; cited from earlier work
JCPyV [10] = assay: JCPyV infectious clone transfection, VP1+ nuclei by FFU assay; format: cell-based, JC polyomavirus; settings: SVGA cells, TFP 15 μM, day 3 or day 7
Procedure, shortened: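 SVGA cells at 50% confluence were pre-treated 1 h at 37°C with test compound or DMSO. They were transfected with 2 μg/well linearized JC pUC19 (pUC19 control) using Fugene 6 (1.5 μl:1 μg DNA) with compound present. Medium was replaced with 10% MEM after 6 h. Cells were fixed and stained for VP1 (1:40). % VP1+ nuclei was VP1+ over DAPI+ cells at 10X, 5 fields/well.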

BKPyV = BKPyV infection by FFU infectivity assay; format: cell-based, BK polyomavirus; settings: Vero cells, MOI = 4 FFU/cell, 72 h
Procedure, shortened: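 Vero E6 cells at 70% confluence were pre-treated 1 h at 37°C with test compound in 10% DMEM (triplicate wells). Infection ran 2 h at 37°C without compound, then cells were refed with compound-containing DMEM for 72 h. Cells were PFA-fixed and stained for VP1 (1:40) with DAPI. % infection was VP1+ cells over DAPI+ cells per 20X field, 5 fields/well.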

SARS-CoV-2 [11] = format: cell-based; settings: Vero cells, TCID50 = 0.025/cell, 24 h
MCPyV = settings: ref Dobson, Mankouri and Whitehouse 2020; cited from earlier work
SV40 [12] = settings: ref Dobson, Mankouri and Whitehouse 2020; cited from earlier work
[13] = HEK-2C cells, MOI = 0.5 FFU/cell
[14] = primary RPTECs, MOI = 2 FFU/cell
[15] = HEK-2C 48 h, MTS, vs DMSO control
[16] = SVGA 48 h, MTS, vs DMSO control

COC(=O)C1=C(C)NC(C)=C(C(=O)OC)C1c1ccccc1[N+](=O)[O-] [Nifedipine]
% pERK expression (ICW) (pERK; HEK-2C cells): significant reduction in pERK levels
% pERK expression (ICW) (pERK; SVGA cells): significant reduction in pERK levels
% SV40 infection (FFU, VP1) (SV40 [1]): did not reduce SV40 infection
% JCPyV infection (ICW, TAg) (JCPyV [2]; HEK-2C cells): significant reduction
JCPyV infection in NCC drug screen (hit by normalized z-score) (JCPyV [3]): hits
% JCPyV infection (FFU, TAg) (JCPyV [4]; [13]): significantly reduced JCPyV infection
% JCPyV infection (FFU, TAg) (JCPyV [4]; SVGA cells, MOI = 1 FFU/cell): did not reduce JCPyV infection
% JCPyV infection (FFU, TAg) (JCPyV [4]; [14]): significantly reduced JCPyV infection

COCCOC(=O)C1=C(C)NC(C)=C(C(=O)OC(C)C)C1c1cccc([N+](=O)[O-])c1 (stereo not drawn) [Nimodipine]
% JCPyV infection (ICW, TAg) (JCPyV [2]; HEK-2C cells): modestly reduced
% JCPyV infection (ICW, TAg) (JCPyV [2]; SVGA cells): modestly reduced
JCPyV infection in NCC drug screen (hit by normalized z-score) (JCPyV [3]): hits
% JCPyV infection (FFU, TAg) (JCPyV [4]; SVGA cells, MOI = 1 FFU/cell): did not significantly reduce JCPyV infection

CN1CCN(CCCN2c3ccccc3Sc3ccc(C(F)(F)F)cc32)CC1 [TFP, trifluoperazine]
Concentration with % Viability < 80% (HEK-2C cells; [15]): 30 µM
Concentration with % Viability ≥ 85% (HEK-2C cells; [15]): 20 µM
Concentration with % Viability ≥ 100% (HEK-2C cells; [15]): 7.5 µM
SARS-CoV-2 infection (SARS-CoV-2 [5]): inhibited
Concentration with % Viability < 80% (SVGA cells; [16]): 30 µM
Concentration with % Viability ≥ 90% (SVGA cells; [16]): 20 µM
Concentration with % Viability ≥ 100% (SVGA cells; SVGA 7 days, MTS, vs DMSO control): 15 µM
% reovirus infection (FFU) (reovirus [6]): not impacted
Concentration with % Viability ≥ 100% (Vero cells; Vero 24 h): 10 µM
Concentration with % Viability ≥ 100% (Vero cells; Vero 48 h): 20 µM
Concentration with % Viability < 80% (Vero cells; Vero 72 h): 30 µM
Concentration with % Viability ≥ 100% (Vero cells; Vero 72 h): 15 µM
JCPyV attachment (JCPyV-647, flow cytometry) (JCPyV [7]): no significant difference in JCPyV attachment
Concentration with % Viability < 80% (HeLa cells): 15 µM
Concentration with % Viability ≥ 80% (HeLa cells): 10 µM
Concentration with % Viability ≥ 100% (HeLa cells): 7.5 µM
% SV40 infection (FFU, VP1) (SV40 [1]): significantly reduced
Concentration with % Viability ≥ 90% (RPTEC): 7.5 µM
Concentration with % Viability ≥ 95% (RPTEC): 5 µM
crossing the blood-brain barrier [8]: capable of crossing the blood-brain barrier
reovirus infection (reovirus [9]): not impacted
% JCPyV infection (ICW, TAg) (JCPyV [2]; HEK-2C cells): significant reduction in JCPyV infection
% JCPyV infection (ICW, TAg) (JCPyV [2]; SVGA cells): significant reduction in JCPyV infection
% VP1+ nuclei after transfection of JCPyV infectious clone (JCPyV [10]): modest reduction in JCPyV VP1+ cells
% BKPyV infection (FFU) (BKPyV): significantly reduced
JCPyV infection in NCC drug screen (hit by normalized z-score) (JCPyV [3]): hits
% JCPyV infection (FFU, TAg) (JCPyV [4]; [13]): significant reduction of JCPyV infection
% JCPyV infection (FFU, TAg) (JCPyV [4]; SVGA cells, MOI = 1 FFU/cell): significant reduction of JCPyV infection
% JCPyV infection (FFU, TAg) (JCPyV [4]; [14]): significantly reduced JCPyV infection
% SARS-CoV-2 infection (FFU, NP) (SARS-CoV-2 [11]): dramatically impaired SARS-CoV-2 infection

COc1ccc2cc1Oc1ccc(cc1)C[C@H]1c3cc(c(OC)cc3CCN1C)Oc1c(OC)c(OC)cc3c1[C@H](C2)N(C)CC3 [Tetrandrine]
Concentration with % Viability < 80% (HEK-2C cells; human, 48 h): 10 µM
Concentration with % Viability ≥ 90% (HEK-2C cells; human, 48 h): 7 µM
Concentration with % Viability ≥ 95% (HEK-2C cells; human, 48 h): 1 µM
Concentration with % Viability ≥ 100% (SVGA cells; human, 48 h): 10 µM
% pERK expression (ICW) (pERK; HEK-2C cells): reduction in pERK levels
% pERK expression (ICW) (pERK; SVGA cells): dramatic increase in pERK
% SV40 infection (FFU, VP1) (SV40 [1]): potently inhibited
MCPyV infection (MCPyV): drastically reduced
% JCPyV infection (ICW, TAg) (JCPyV [2]; HEK-2C cells): significant reduction in infection
% JCPyV infection (ICW, TAg) (JCPyV [2]; SVGA cells): slight, but not statistically significant, increase
% JCPyV infection (FFU, TAg) (JCPyV [4]; [13]): significantly impaired
% JCPyV infection (FFU, TAg) (JCPyV [4]; SVGA cells, MOI = 1 FFU/cell): not impacted
SV40 infection (SV40 [12]): drastically reduced

COc1ccc(CCN(C)CCCC(C#N)(c2ccc(OC)c(OC)c2)C(C)C)cc1OC (stereo not drawn) [Verapamil]
MCPyV infection (MCPyV): reduces
SV40 infection (SV40 [12]): reduces

NCCCCCCNS(=O)(=O)c1cccc2c(Cl)cccc12 [W-7]
% SV40 infection (FFU, VP1) (SV40 [1]): significantly reduced
% JCPyV infection (ICW, TAg) (JCPyV [2]; HEK-2C cells): decreased JCPyV infection
% JCPyV infection (ICW, TAg) (JCPyV [2]; SVGA cells): decreased JCPyV infection
% BKPyV infection (FFU) (BKPyV): significantly reduced
% JCPyV infection (FFU, TAg) (JCPyV [4]; [13]): significant reduction of JCPyV infection
% JCPyV infection (FFU, TAg) (JCPyV [4]; SVGA cells, MOI = 1 FFU/cell): significant reduction of JCPyV infection
% SARS-CoV-2 infection (FFU, NP) (SARS-CoV-2 [11]): dramatically impaired SARS-CoV-2 infection

O=C1CN(/N=C/c2ccc(-c3ccc([N+](=O)[O-])cc3)o2)C(O)=N1 [dantrolene sodium]
JCPyV infection (ICW validation of screen hits) (JCPyV [2]): did not significantly reduce infection
JCPyV infection in NCC drug screen (hit by normalized z-score) (JCPyV [3]): hits

Fc1ccc(C(c2ccc(F)cc2)N2CCN(C/C=C/c3ccccc3)CC2)cc1 [flunarizine, Flunarizine]
MCPyV infection (MCPyV): blocks infection
% JCPyV infection (ICW, TAg) (JCPyV [2]; HEK-2C cells): No significant change in infection
% JCPyV infection (ICW, TAg) (JCPyV [2]; SVGA cells): No significant change in infection

CCOC(=O)C1=C(C)NC(C)=C(C(=O)OC)C1c1cccc([N+](=O)[O-])c1 (stereo not drawn) [nitrendipine, Nitrendipine]
% JCPyV infection (FFU, TAg) (JCPyV [4]; SVGA cells, MOI = 1 FFU/cell): did not significantly reduce JCPyV infection

CC1(C)O[C@@H]2[C@@H](CO[C@@]3(COS(N)(=O)=O)OC(C)(C)O[C@@H]23)O1 [topiramate]
JCPyV infection (ICW validation of screen hits) (JCPyV [2]): did not significantly reduce infection
JCPyV infection in NCC drug screen (hit by normalized z-score) (JCPyV [3]): hits
